Source: ChEMBL document CHEMBL1126896, “Preparation and anti-HIV activity of O-acylated heparin and dermatan sulfate derivatives with low anticoagulant effect” (J Med Chem, 1993)

Experiments:
MT4 [1] = test: Effective concentration to achieve 50% protection of MT-4 cells against the cytopathic effect of HIV-1; type: functional, cell-based
MT4 [2] = test: Selectivity index for CC50 (cytotoxic concentration based on the reduction of the viability of mock-infected MT-4 cells) to that of EC50 against HIV-1; type: functional
How it was run: (§1)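 MT-4 cells at 3 × 10^5 cells/mL were infected with HIV-1 IIIB or HIV-2 ROD at 100 CCID50/mL, or mock-infected, alongside serial compound dilutions. Viability was read by MTT after 5 days at 37 °C. CC50 comes from mock-infected cells and EC50 from protection against cytopathicity. Index = CC50/EC50.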

MT4 [3] = test: Selectivity index for CC50 (cytotoxic concentration based on reduction of viability of mock-infected MT-4 cells) to that of EC50 against HIV-2; type: functional; how it was run: as §1
[4] = system: Simian immunodeficiency virus; test: Antiviral activity against SIV; type: functional, organism-based
HuT78 [5] = test: Giant-cell formation between persistently HIV-1 infected HUT-78 cells and uninfected MOLT-4 cells; type: functional, cell-based
How it was run: (§2)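 MOLT-4 cells were co-cultured with an equal number of HUT-78 cells persistently infected with HIV-1 IIIB or HIV-2 ROD, with varying compound concentrations. Syncytia were counted by flow cytofluorography after 24 h. EC50 is the concentration giving 50% protection against giant-cell formation.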

[6] = system: Human immunodeficiency virus 2; test: Antiviral activity against HIV-2 infected with LAV-2 ROD; type: functional, organism-based
[7] = system: Human immunodeficiency virus 1; test: Antiviral activity against HIV-1 infected with […]; type: functional, organism-based
[8] = system: Human immunodeficiency virus 2; test: Antiviral activity against HIV-2 infected with LAV-2 EHO; type: functional, organism-based
MT4 [9] = test: Effective concentration to achieve 50% protection of MT-4 cells against the cytopathic effect of HIV-2; type: functional, cell-based
[10] = system: Human immunodeficiency virus 1; test: Antiviral activity against HIV-1 infected with HIV-1HE; type: functional, organism-based
[11] = system: Human immunodeficiency virus 1; test: Antiviral activity against HIV-1 infected with HTLVIIIB; type: functional, organism-based
[12] = In vitro anticoagulant activity determined by clotting test of activated partial thromboplastin time (APTT) on a pool of human plasma; type: functional
How it was run: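 Activated partial thromboplastin time clotting test on pooled human plasma, run on an automatic coagulometer. Activities were calculated according to the European Pharmacopoeia.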

[13] = system: Human immunodeficiency virus 1; test: Antiviral activity against HIV-1 infected with HTLVIIIB (TIBO); type: functional, organism-based
HuT78 [14] = test: Giant-cell formation between persistently HIV-2 infected HUT-78 cells and uninfected MOLT-4 cells; type: functional, cell-based; how it was run: as §2
[15] = Homo sapiens, MT4, read-out: EC50
[16] = Homo sapiens, HuT78, read-out: EC50

| EC50 [4] [µg/mL] | EC50 [6] [µg/mL] | EC50 [7] [µg/mL] | EC50 [8] [µg/mL] | EC50 [10] [µg/mL] | EC50 [11] [µg/mL] | EC50 [13] [µg/mL] | SMILES | EC50 (MT4 [1]; mt4) [µg/mL] | Selectivity index (MT4 [2]) | Selectivity index (MT4 [3]) | EC50 (HuT78 [5]; hut78) [µg/mL] | EC50 (MT4 [9]; mt4) [µg/mL] | APTT [12] [IU mg-1] | EC50 (MT4 [1]; [15]) [µg/mL] | EC50 (HuT78 [14]; [16]) [µg/mL] | EC50 (HuT78 [5]; [16]) [µg/mL] | EC50 (MT4 [9]; [15]) [µg/mL] | EC50 (HuT78 [14]; hut78) [µg/mL] |
| --- | --- | --- | --- | --- | --- | --- | --- | --- | --- | --- | --- | --- | --- | --- | --- | --- | --- | --- |
| 150 | > 250 | 0.3 | 17.9 | 11.7 | 1.5 | 1.5 | O=C([O-])/C=C(\CO)OC1OC(COS(=O)(=O)[O-])C(OC2OC(C(=O)[O-])C(OC3OC(COS(=O)(=O)[O-])C(OC4OC(C(=O)[O-])C(OC5OC(COS(=O)(=O)[O-])C(O)C(O)C5NS(=O)(=O)[O-])C(O)C4OS(=O)(=O)[O-])C(O)C3NS(=O)(=O)[O-])C(O)C2OS(=O)(=O)[O-])C(O)C1NS(=O)(=O)[O-].[Na+].[Na+].[Na+].[Na+].[Na+].[Na+].[Na+].[Na+].[Na+].[Na+].[Na+] (stereo in doubt; 2a) | 1.53 | >327 | >80 | > 500 | 6.3 | 4 | – | – | – | – | – |
| – | – | – | – | – | – | – | C/C=C\COC(=O)/C=C(\CO)OC1OC(COS(=O)(=O)[O-])C(OC2OC(C(=O)OC/C=C/C)C(OC3OC(COS(=O)(=O)[O-])C(OC4OC(C(=O)OC/C=C/C)C(OC5OC(COS(=O)(=O)[O-])C(O)C(O)C5NS(=O)(=O)[O-])C(O)C4OS(=O)(=O)[O-])C(O)C3NS(=O)(=O)[O-])C(O)C2OS(=O)(=O)[O-])C(O)C1NS(=O)(=O)[O-].[Na+].[Na+].[Na+].[Na+].[Na+].[Na+].[Na+].[Na+] (centres undefined) | – | >5000 | >384 | – | – | 3 | 0.1 | 1 | 10 | 1.3 | – |
| – | – | – | – | – | – | – | O=C([O-])/C=C(\CO)OC1OC(COS(=O)(=O)[O-])C(OC2OC(C(=O)[O-])C(OC3OC(COS(=O)(=O)[O-])C(OC4OC(C(=O)[O-])C(OC5OC(COS(=O)(=O)[O-])C(O)C(O)C5NS(=O)(=O)[O-])C(O)C4OS(=O)(=O)[O-])C(O)C3NS(=O)(=O)[O-])C(O)C2OS(=O)(=O)[O-])C(O)C1NS(=O)(=O)[O-].[Na+].[Na+].[Na+].[Na+].[Na+].[Na+].[Na+].[Na+].[Na+].[Na+].[Na+] (stereo in doubt; 3a) | 0.52 | >961 | 318 | > 200 | 77 | 5 | – | > 200 | – | – | – |
| – | – | – | – | – | – | – | CCCCOC(=O)/C=C(\CO)OC1OC(COS(=O)(=O)[O-])C(OC2OC(C(=O)OCCCC)C(OC3OC(COS(=O)(=O)[O-])C(OC4OC(C(=O)OCCCC)C(OC5OC(COS(=O)(=O)[O-])C(O)C(O)C5NC(C)=O)C(O)C4OS(=O)(=O)[O-])C(O)C3NC(C)=O)C(O)C2OS(=O)(=O)[O-])C(O)C1NC(C)=O.[Na+].[Na+].[Na+].[Na+].[Na+] (centres undefined) | – | >77 | >200 | – | – | 1.2 | 6.5 | 20 | 100 | 2.5 | – |
| – | – | – | – | – | – | – | CC(=O)NC1C(OC2C(C(=O)[O-])OC(OC3C(COS(=O)(=O)[O-])OC(OC4C(C(=O)[O-])OC(OC5C(COS(=O)(=O)[O-])OC(O/C(=C/C(=O)[O-])CO)C(NC(C)=O)C5O)C(OS(=O)(=O)[O-])C4O)C(NC(C)=O)C3O)C(OS(=O)(=O)[O-])C2O)OC(COS(=O)(=O)[O-])C(O)C1O.[Na+].[Na+].[Na+].[Na+].[Na+].[Na+].[Na+].[Na+] (centres undefined) | – | >122 | >185 | – | – | 2.4 | 4.1 | 60 | 500 | 2.7 | – |
| – | – | – | – | – | – | – | O=C(/C=C(\CO)OC1OC(COS(=O)(=O)[O-])C(OC2OC(C(=O)OCc3ccccc3)C(OC3OC(COS(=O)(=O)[O-])C(OC4OC(C(=O)OCc5ccccc5)C(OC5OC(COS(=O)(=O)[O-])C(O)C(O)C5NS(=O)(=O)[O-])C(O)C4OS(=O)(=O)[O-])C(O)C3NS(=O)(=O)[O-])C(O)C2OS(=O)(=O)[O-])C(O)C1NS(=O)(=O)[O-])OCc1ccccc1.[Na+].[Na+].[Na+].[Na+].[Na+].[Na+].[Na+].[Na+] (centres undefined) | – | >1515 | >1250 | – | – | 4 | 0.33 | 2 | 1 | 0.4 | – |
| – | – | – | – | – | – | – | CCCCCC(=O)OC/C(=C\C(=O)[O-])OC1OC(COS(=O)(=O)[O-])C(OC2OC(C(=O)[O-])C(OC3OC(COS(=O)(=O)[O-])C(OC4OC(C(=O)[O-])C(OC5OC(CS(=O)(=O)[O-])C(O)C(OC(=O)CCCCC)C5NS(=O)(=O)[O-])C(OC(=O)CCCCC)C4OS(=O)(=O)[O-])C(OC(=O)CCCCC)C3NS(=O)(=O)[O-])C(OC(=O)CCCCC)C2OS(=O)(=O)[O-])C(OC(=O)CCCCC)C1NS(=O)(=O)[O-].[Na+].[Na+].[Na+].[Na+].[Na+].[Na+].[Na+].[Na+].[Na+].[Na+].[Na+] (stereo in doubt; 3h) | 0.1 | >5000 | >1250 | 3 | 0.4 | 6 | – | – | – | – | 50 |
| 5.9 | 0.7 | 0.1 | 1.3 | 0.9 | 0.1 | 0.3 | CCCC(=O)OC/C(=C\C(=O)[O-])O[C@H]1O[C@H](COS(=O)(=O)[O-])[C@@H](O[C@@H]2O[C@@H](C(=O)[O-])[C@@H](O[C@H]3O[C@H](COS(=O)(=O)[O-])[C@@H](O[C@@H]4O[C@@H](C(=O)[O-])[C@@H](O[C@H]5O[C@H](CS(=O)(=O)[O-])[C@@H](O)[C@H](OC(=O)CCC)[C@H]5NS(=O)(=O)[O-])[C@H](OC(=O)CCC)[C@H]4OS(=O)(=O)[O-])[C@H](OC(=O)CCC)[C@H]3NS(=O)(=O)[O-])[C@H](OC(=O)CCC)[C@H]2OS(=O)(=O)[O-])[C@H](OC(=O)CCC)[C@H]1NS(=O)(=O)[O-].[Na+].[Na+].[Na+].[Na+].[Na+].[Na+].[Na+].[Na+].[Na+].[Na+].[Na+] (stereo in doubt; 4g) | – | – | >2141 | 31.9 | 0.17 | 8.5 | – | – | – | – | – |
| – | – | – | – | – | – | – | C=CCOC(=O)/C=C(\CO)OC1OC(COS(=O)(=O)[O-])C(OC2OC(C(=O)OCC=C)C(OC3OC(COS(=O)(=O)[O-])C(OC4OC(C(=O)OCC=C)C(OC5OC(COS(=O)(=O)[O-])C(O)C(O)C5NS(=O)(=O)[O-])C(O)C4OS(=O)(=O)[O-])C(O)C3NS(=O)(=O)[O-])C(O)C2OS(=O)(=O)[O-])C(O)C1NS(=O)(=O)[O-].[Na+].[Na+].[Na+].[Na+].[Na+].[Na+].[Na+].[Na+] (centres undefined) | – | >2500 | >500 | – | – | 2 | 0.2 | 3 | 100 | 1 | – |
| – | – | – | – | – | – | – | CCCCCCCCOC(=O)/C=C(\CO)OC1OC(COS(=O)(=O)[O-])C(OC2OC(C(=O)OCCCCCCCC)C(OC3OC(COS(=O)(=O)[O-])C(OC4OC(C(=O)OCCCCCCCC)C(OC5OC(COS(=O)(=O)[O-])C(O)C(O)C5NS(=O)(=O)[O-])C(O)C4OS(=O)(=O)[O-])C(O)C3NS(=O)(=O)[O-])C(O)C2OS(=O)(=O)[O-])C(O)C1NS(=O)(=O)[O-].[Na+].[Na+].[Na+].[Na+].[Na+].[Na+].[Na+].[Na+] (stereo in doubt; 7g) | 0.59 | >833 | >1000 | 4 | 0.5 | 6 | – | – | – | – | 20 |
| – | – | – | – | – | – | – | CCCCOC(=O)/C=C(\COC(=O)CCC)OC1OC(COS(=O)(=O)[O-])C(OC2OC(C(=O)OCCCC)C(OC3OC(COS(=O)(=O)[O-])C(OC4OC(C(=O)OCCCC)C(OC5OC(COS(=O)(=O)[O-])C(O)C(OC(=O)CCC)C5NS(=O)(=O)[O-])C(OC(=O)CCC)C4OS(=O)(=O)[O-])C(OC(=O)CCC)C3NS(=O)(=O)[O-])C(OC(=O)CCC)C2OS(=O)(=O)[O-])C(OC(=O)CCC)C1NS(=O)(=O)[O-].[Na+].[Na+].[Na+].[Na+].[Na+].[Na+].[Na+].[Na+] (centres undefined) | – | >1785 | >1850 | – | – | 5 | 0.28 | 4 | 4 | 0.27 | – |
| – | – | – | – | – | – | – | COc1ccc(COC(=O)/C=C(\CO)OC2OC(COS(=O)(=O)[O-])C(OC3OC(C(=O)OCc4ccc(OC)cc4)C(OC4OC(COS(=O)(=O)[O-])C(OC5OC(C(=O)OCc6ccc(OC)cc6)C(OC6OC(COS(=O)(=O)[O-])C(O)C(O)C6NS(=O)(=O)[O-])C(O)C5OS(=O)(=O)[O-])C(O)C4NS(=O)(=O)[O-])C(O)C3OS(=O)(=O)[O-])C(O)C2NS(=O)(=O)[O-])cc1.[Na+].[Na+].[Na+].[Na+].[Na+].[Na+].[Na+].[Na+] (centres undefined) | – | >5000 | >119 | – | – | 4 | 0.1 | > 100 | > 100 | 4.3 | – |
